# From ChEMBL document CHEMBL3808334, “Synthesis and in vitro evaluation of novel triazine analogues as anticancer agents and their interaction studies with bovine serum albumin” (Eur J Med Chem, 2016)
# Columns and labels:
# Assay type in all cases: functional
# [1] = test system: T47D; assay: Growth inhibition of human T47D cells assessed as cell growth at 10^-4 M incubated for 48 hrs by sulforhodamine B assay; conditions: read-out: Activity
# [2] = test system: NCI-H522; assay: Growth inhibition of human NCI-H522 cells incubated for 48 hrs by sulforhodamine B assay; conditions: NCI-H522, 48 h
# How it was run: (§1)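 Cells were plated at 5,000–40,000 per well according to doubling time and preincubated 24 h at 37 °C in 5% CO2; time-zero plates were then TCA-fixed. Five concentrations (10-fold or ½-log dilutions, DMSO stock) were incubated 48 h. Cells were TCA-fixed, stained with 0.4% SRB and read at 515 nm. GI50 was taken where [(Ti−Tz)/(C−Tz)]×100 = 50.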
# [3] = Growth inhibition of human SNB19 cells incubated for 48 hrs by sulforhodamine B assay; conditions: SNB-19, 48 h; how it was run: as §1
# [4] = test system: U-251; assay: Growth inhibition of human U251 cells incubated for 48 hrs by sulforhodamine B assay; conditions: U-251, 48 h; how it was run: as §1
# [5] = test system: M14; assay: Growth inhibition of human M14 cells incubated for 48 hrs by sulforhodamine B assay; conditions: M14, 48 h; how it was run: as §1
# [6] = Growth inhibition of human OVCAR8 cells incubated for 48 hrs by sulforhodamine B assay; conditions: OVCAR-8, 48 h; how it was run: as §1
# [7] = Growth inhibition of human UO31 cells incubated for 48 hrs by sulforhodamine B assay; conditions: UO-31, 48 h; how it was run: as §1
# [8] = test system: SK-MEL-5; assay: Growth inhibition of human SK-MEL-5 cells assessed as cell growth at 10^-8 M incubated for 48 hrs by sulforhodamine B assay; conditions: SK-MEL-5, 48 h, read-out: Activity
# [9] = test system: A498; assay: Growth inhibition of human A498 cells assessed as cell growth at 10^-5 M incubated for 48 hrs by sulforhodamine B assay; conditions: A498, 48 h, read-out: Activity
# How it was run: (§2)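 Five-dose assay: five concentrations from 10-fold or ½-log serial dilutions. Cells are plated at 5,000–40,000 per well according to doubling time, grown 24 h, then exposed 48 h at 37 °C, 5% CO₂. Fixed with cold 50% TCA (final addition) for 60 min at 4 °C and stained with 0.4% SRB in 1% acetic acid. Bound dye is solubilized in 10 mM Tris base and read at 515 nm. GI₅₀ is where [(Ti−Tz)/(C−Tz)]×100 = 50, with a time-zero plate as Tz.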
# [10] = Growth inhibition of human PC3 cells assessed as cell growth at 10^-5 M incubated for 48 hrs by sulforhodamine B assay; conditions: PC-3, 48 h, read-out: Activity
# [11] = Growth inhibition of human LOXIMVI cells assessed as cell growth at 10^-7 M incubated for 48 hrs by sulforhodamine B assay; conditions: LOX IMVI, read-out: Activity
# [12] = test system: M14; assay: Growth inhibition of human M14 cells assessed as cell growth at 10^-4 M incubated for 48 hrs by sulforhodamine B assay; conditions: M14, 48 h, read-out: Activity
# [13] = test system: MDA-MB-435; assay: Growth inhibition of human MDA-MB-435 cells assessed as cell growth at 10^-4 M incubated for 48 hrs by sulforhodamine B assay; conditions: MDA-MB-435, 48 h, read-out: Activity
# [14] = test system: NCI/ADR-RES; assay: Growth inhibition of human NCI/ADR-RES cells assessed as cell growth at 10^-4 M incubated for 48 hrs by sulforhodamine B assay; conditions: read-out: Activity
# [15] = Growth inhibition of human SKOV3 cells assessed as cell growth at 10^-4 M incubated for 48 hrs by sulforhodamine B assay; conditions: SK-OV-3, 48 h, read-out: Activity
# [16] = test system: SR; assay: Growth inhibition of human SR cells assessed as cell growth at 10^-8 M incubated for 48 hrs by sulforhodamine B assay; conditions: read-out: Activity
# [17] = Growth inhibition of human Caki1 cells assessed as cell growth at 10^-7 M incubated for 48 hrs by sulforhodamine B assay; conditions: CAKI-1, 48 h, read-out: Activity
# How it was run: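 Cells seeded at 5,000–40,000/well according to doubling time and preincubated 24 h at 37 °C, 5% CO2. Time-zero plates were TCA-fixed. DMSO concentrate was diluted in medium with 50 µg/ml gentamicin to give five concentrations (10-fold or ½ log steps), then exposed 48 h. Cells were TCA-fixed, stained with 0.4% SRB and read at 515 nm. Percent growth was taken against time-zero and control; GI50, TGI and LC50 derived.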
# [18] = test system: NCI-H522; assay: Growth inhibition of human NCI-H522 cells assessed as cell growth at 10^-8 M incubated for 48 hrs by sulforhodamine B assay; conditions: NCI-H522, 48 h, read-out: Activity
# [19] = test system: ACHN; assay: Growth inhibition of human ACHN cells assessed as cell growth at 10^-6 M incubated for 48 hrs by sulforhodamine B assay; conditions: read-out: Activity; how it was run: as §2
# [20] = Growth inhibition of human PC3 cells assessed as cell growth at 10^-6 M incubated for 48 hrs by sulforhodamine B assay; conditions: PC-3, 48 h, read-out: Activity
# [21] = Growth inhibition of human HOP62 cells assessed as cell growth at 10^-5 M incubated for 48 hrs by sulforhodamine B assay; conditions: HOP-62, 48 h, read-out: Activity
# [22] = Growth inhibition of human HOP92 cells assessed as cell growth at 10^-5 M incubated for 48 hrs by sulforhodamine B assay; conditions: HOP-92, 48 h, read-out: Activity
# [23] = Growth inhibition of human SF295 cells assessed as cell growth at 10^-5 M incubated for 48 hrs by sulforhodamine B assay; conditions: SF-295, 48 h, read-out: Activity
# [24] = test system: K562; assay: Growth inhibition of human K562 cells assessed as cell growth at 10 uM incubated for 48 hrs by sulforhodamine B assay; conditions: K562, 48 h, read-out: Activity
# [25] = Growth inhibition of human MOLT4 cells assessed as cell growth at 10 uM incubated for 48 hrs by sulforhodamine B assay; conditions: MOLT-4, 48 h, read-out: Activity
# [26] = Growth inhibition of human HCT15 cells assessed as cell growth at 10 uM incubated for 48 hrs by sulforhodamine B assay; conditions: HCT-15, 48 h, read-out: Activity
# How it was run: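 Primary screen at one dose (10 µM) across 60 human cancer cell lines. Readout was growth percent relative to untreated control and time-zero.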
# [27] = read-out: LC50 (the source's name)
# [28] = read-out: pLC50 (the source's name) (converted)
structure (smiles),measurement,setting,value
c1ccc(-c2nc(Nc3ccc(-c4nc5ccccc5[nH]4)cc3)nc(N3CCOCC3)n2)cc1,growth at 100 µM,[1],-56%
same,GI50,[2]; read-out: GI50,2100 nM
same,CC50,[2]; [27],7330 nM
same,TGI,[2]; read-out: TGI,3920 nM
same,GI50,[2]; read-out: pGI50 (converted),2090 nM
same,CC50,[2]; [28],7410 nM
same,TGI,[2]; read-out: pTGI (converted),3890 nM
same,GI50,[3]; read-out: GI50,1960 nM
same,TGI,[3]; read-out: TGI,4320 nM
same,GI50,[3]; read-out: pGI50 (converted),1950 nM
same,TGI,[3]; read-out: pTGI (converted),4370 nM
same,GI50,[4]; read-out: GI50,535 nM
same,CC50,[4]; [27],4890 nM
same,TGI,[4]; read-out: TGI,1760 nM
same,GI50,[4]; read-out: pGI50 (converted),537 nM
same,CC50,[4]; [28],4900 nM
same,TGI,[4]; read-out: pTGI (converted),1780 nM
same,GI50,[5]; read-out: GI50,1340 nM
same,CC50,[5]; [27],6300 nM
same,TGI,[5]; read-out: TGI,2900 nM
same,GI50,[5]; read-out: pGI50 (converted),1350 nM
same,CC50,[5]; [28],6310 nM
same,TGI,[5]; read-out: pTGI (converted),2880 nM
same,GI50,[6]; read-out: GI50,1720 nM
same,CC50,[6]; [27],6790 nM
same,TGI,[6]; read-out: TGI,3410 nM
same,GI50,[6]; read-out: pGI50 (converted),1700 nM
same,CC50,[6]; [28],6760 nM
same,TGI,[6]; read-out: pTGI (converted),3390 nM
same,LC50,[7],6400 nM
same,GI50,[7]; read-out: GI50,1320 nM
same,TGI,[7]; read-out: TGI,2910 nM
same,GI50,[7]; read-out: pGI50 (converted),1320 nM
same,CC50,[7]; [28],6460 nM
same,TGI,[7]; read-out: pTGI (converted),2880 nM
same,growth at 0.01 µM,[8],101%
same,growth at 10 µM,[9],-76%
same,growth at 10 µM,[10],-72%
same,growth at 0.1 µM,[11],96%
same,growth at 100 µM,[12],-79%
same,growth at 100 µM,[13],-86%
same,growth at 100 µM,[14],-33%
same,growth at 100 µM,[15],-100%
same,growth at 0.01 µM,[16],100%
same,growth at 0.1 µM,[17],86%
same,growth at 0.01 µM,[18],100%
same,growth at 1 µM,[19],64%
same,growth at 1 µM,[20],92%
same,growth at 10 µM,[21],-74%
same,growth at 10 µM,[22],-75%
same,growth at 10 µM,[23],-76%
same,growth at 10 µM,[24],-30.1%
same,growth at 10 µM,[25],-37.8%
same,growth at 10 µM,[26],-68.9%
